Test results published in ChEMBL document CHEMBL1800022, “Structure-activity relationships of a series of analogues of the RFamide-related peptide 26RFa” (J Med Chem, 2011).
The source made the active and inactive calls. The calls are words filed in the database; no cut-off is given here. Non-standard residues stand in square brackets, D forms with d. Residues, ends and D or L forms follow the SMILES beside them. *: point of attachment. NBn2 = c1ccc(CN(Cc2ccccc2)*)cc1; Cha = N[C@@H](CC1CCCCC1)C(=O)O; Tle = CC(C)(C)[C@H](N)C(=O)O; X2 = CN(C)C(=NCC(=O)*)N(C)C; hSer = N[C@@H](CCO)C(=O)O; Nle = CCCC[C@H](N)C(=O)O; Abu = CC[C@H](N)C(=O)O; NHBn = c1ccc(CN*)cc1; Piv = CC(C)(C)C(=O)*

Experiments:
Assay type in all cases: functional, cell-based
[1] = biological target: T1, Pyroglutamylated RF-amide peptide receptor (Homo sapiens) (UniProt Q96P65); test: Agonist activity at DYKDDDDK-flagged human GPR103 receptor expressed in CHO-K1 cells co-expressing G-protein alpha16 assessed as stimulation of calcium mobilization at 10' -12 to 10^-5 M after 2 mins by fluorometric analysis
T1 sequence (whole entry): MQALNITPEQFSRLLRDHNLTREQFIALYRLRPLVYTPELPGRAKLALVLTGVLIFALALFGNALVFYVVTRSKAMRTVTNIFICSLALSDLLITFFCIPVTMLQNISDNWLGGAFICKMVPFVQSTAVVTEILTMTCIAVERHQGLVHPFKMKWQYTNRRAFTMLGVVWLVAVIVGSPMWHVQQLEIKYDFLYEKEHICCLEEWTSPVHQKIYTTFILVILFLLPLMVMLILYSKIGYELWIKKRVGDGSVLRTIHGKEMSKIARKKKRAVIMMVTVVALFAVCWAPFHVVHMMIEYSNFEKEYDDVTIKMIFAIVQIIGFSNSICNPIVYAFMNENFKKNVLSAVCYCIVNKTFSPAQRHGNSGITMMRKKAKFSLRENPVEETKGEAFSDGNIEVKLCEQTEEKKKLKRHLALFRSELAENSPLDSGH
How it was run: (§1)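 CHO-K1 cells stably expressing Gα16 and C-terminally flag-tagged human GPR103 (Geneticin-selected), plated at 40 000 cells/well 24 h before assay. Loaded with 2 μM Fluo-4AM for 1 h, washed, then 30 min in HBSS with 2.5 mM probenecid and 5 mM HEPES. Peptides added at 10^-12 to 10^-5 M final and fluorescence read for 2 min. Triplicates; EC50 from sigmoidal variable-slope fit, at least three experiments.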

[2] = biological target: T1, Pyroglutamylated RF-amide peptide receptor (Homo sapiens); test: Antagonist activity at DYKDDDDK-flagged human GPR103 receptor expressed in CHO-K1 cells co-expressing G-protein alpha16 assessed as inhibition of 26RFa-induced calcium mobilization after 2 mins by fluorometric analysis
How it was run: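 Same Gα16/flag-hGPR103 CHO-K1 cells, Fluo-4AM loading and HBSS/probenecid/HEPES buffer. Triplicates; IC50 reported as mean ± SEM of at least three experiments.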

[3] = biological target: T2, Pyroglutamylated RF-amide peptide receptor (Homo sapiens, UniProt Q96P65); test: Agonist activity at DYKDDDDK-flagged human GPR103 receptor expressed in CHO-K1 cells co-expressing G-protein alpha16 assessed as stimulation of calcium mobilization after 2 mins by fluorometric analysis; how it was run: as §1
T2 sequence (Q96P65 whole entry): T1 sequence (whole entry)

SMILES	Activity [1]	inhibition [2]	EC50 [3] [nM]
C[C@H](NC(=O)[C@H](CO)NC(=O)[C@H](Cc1ccccc1)NC(=O)CNC(=O)CN)C(=O)N[C@@H](CCCNC(=N)N)C(=O)N[C@@H](Cc1ccccc1)C(N)=O (H-GGFSARF-NH2)	inactive	inactive	
N=C(N)NCCC[C@H](NC(=O)[C@H](Cc1ccccc1)NC(=O)[C@H](CO)NC(=O)[C@H](Cc1ccccc1)NC(=O)CNC(=O)CN)C(=O)N[C@@H](Cc1ccccc1)C(=O)NCc1ccccc1 (H-GGFSFRF-NHBn)	inactive	inactive	
CC(C)C[C@H](NC(=O)[C@H](CC(N)=O)NC(=O)CNC(=O)[C@H](CC(C)C)NC(=O)[C@@H]1CCCN1C(=O)CNC(=O)[C@H](CO)NC(=O)[C@@H](N)[C@@H](C)O)C(=O)N[C@@H](C)C(=O)N[C@@H](CCC(=O)O)C(=O)N[C@@H](CCC(=O)O)C(=O)N[C@@H](CC(C)C)C(=O)N[C@@H](CC(N)=O)C(=O)NCC(=O)N[C@@H](Cc1ccc(O)cc1)C(=O)N[C@@H](CO)C(N)=O (H-TSGPLGNLAEELNGYS-NH2)	inactive	inactive	
CC(C)C[C@H](NC(=O)[C@H](CC(N)=O)NC(=O)CNC(=O)[C@H](CC(C)C)NC(=O)[C@@H]1CCCN1C(=O)CNC(=O)[C@H](CO)NC(=O)[C@@H](N)[C@@H](C)O)C(=O)N[C@@H](C)C(=O)N[C@@H](CCC(=O)O)C(=O)N[C@@H](CCC(=O)O)C(=O)N[C@@H](CC(C)C)C(=O)N[C@@H](CC(N)=O)C(=O)NCC(=O)N[C@@H](Cc1ccc(O)cc1)C(=O)N[C@@H](CO)C(=O)N[C@@H](CCCNC(=N)N)C(=O)N[C@@H](CCCCN)C(=O)N[C@@H](CCCCN)C(=O)NCC(=O)NCC(=O)N[C@@H](Cc1ccccc1)C(=O)N[C@@H](CO)C(=O)N[C@@H](Cc1ccccc1)C(=O)N[C@@H](CCCNC(=N)N)C(=O)N[C@@H](Cc1ccccc1)C(=O)N(Cc1ccccc1)Cc1ccccc1 (H-TSGPLGNLAEELNGYSRKKGGFSFRF-NBn2)			166
CC(C)C[C@H](NC(=O)[C@H](CC(N)=O)NC(=O)CNC(=O)[C@H](CC(C)C)NC(=O)[C@@H]1CCCN1C(=O)CNC(=O)[C@H](CO)NC(=O)[C@@H](N)[C@@H](C)O)C(=O)N[C@@H](C)C(=O)N[C@@H](CCC(=O)O)C(=O)N[C@@H](CCC(=O)O)C(=O)N[C@@H](CC(C)C)C(=O)N[C@@H](CC(N)=O)C(=O)NCC(=O)N[C@@H](Cc1ccc(O)cc1)C(=O)N[C@@H](CO)C(=O)N[C@@H](CCCNC(=N)N)C(=O)N[C@@H](CCCCN)C(=O)N[C@@H](CCCCN)C(=O)NCC(=O)NCC(=O)N[C@@H](Cc1ccccc1)C(=O)N[C@@H](CO)C(=O)N[C@@H](Cc1ccccc1)C(=O)N[C@@H](CCCNC(=N)N)C(=O)NCc1ccccc1 (H-TSGPLGNLAEELNGYSRKKGGFSFR-NHBn)			67
CC[C@@H](C)[C@H](NC(=O)[C@H](Cc1ccccc1)NC(=O)CNC(=O)CN)C(=O)N[C@@H](Cc1ccccc1)C(=O)N[C@@H](CCCN=C(N)N)C(=O)N[C@@H](Cc1ccccc1)C(N)=O			817
CC(C)(C)[C@H](NC(=O)[C@H](Cc1ccccc1)NC(=O)CNC(=O)CN)C(=O)N[C@@H](Cc1ccccc1)C(=O)N[C@@H](CCCN=C(N)N)C(=O)N[C@@H](Cc1ccccc1)C(N)=O (H-GGF[Tle]FRF-NH2)			1820
N=C(N)NCCC[C@H](NC(=O)[C@H](Cc1ccccc1)NC(=O)[C@H](CO)NC(=O)[C@H](Cc1ccccc1)NC(=O)CNC(=O)CN)C(=O)N[C@@H](Cc1ccccc1)C(=O)N(Cc1ccccc1)Cc1ccccc1 (H-GGFSFRF-NBn2)	inactive		
CC(C)C[C@H](NC(=O)[C@@H]1CCCN1)C(=O)NCC(=O)N[C@@H](CC(N)=O)C(=O)N[C@@H](CC(C)C)C(=O)N[C@@H](C)C(=O)N[C@@H](CCC(=O)O)C(=O)N[C@@H](CCC(=O)O)C(=O)N[C@@H](CC(C)C)C(=O)N[C@@H](CC(N)=O)C(=O)NCC(=O)N[C@@H](Cc1ccc(O)cc1)C(=O)N[C@@H](CO)C(=O)N[C@@H](CCCN=C(N)N)C(=O)N[C@@H](CCCCN)C(=O)N[C@@H](CCCCN)C(=O)NCC(=O)NCC(=O)N[C@@H](Cc1ccccc1)C(=O)N[C@@H](CO)C(=O)N[C@@H](Cc1ccccc1)C(=O)N[C@@H](CCCN=C(N)N)C(=O)N[C@@H](Cc1ccccc1)C(N)=O (H-PLGNLAEELNGYSRKKGGFSFRF-NH2)			43.2
NCCCC[C@H](NC(=O)[C@H](CCCCN)NC(=O)[C@H](CCCN=C(N)N)NC(=O)[C@@H](N)CO)C(=O)NCC(=O)NCC(=O)N[C@@H](Cc1ccccc1)C(=O)N[C@@H](CO)C(=O)N[C@@H](Cc1ccccc1)C(=O)N[C@@H](CCCN=C(N)N)C(=O)N[C@@H](Cc1ccccc1)C(N)=O (H-SRKKGGFSFRF-NH2)			237
C[C@H](NC(=O)[C@H](Cc1cnc[nH]1)NC(=O)[C@@H](N)CCC(=O)O)C(=O)NCC(=O)N[C@@H](CS)C(=O)N[C@@H](CCCN=C(N)N)C(=O)N[C@@H](Cc1ccccc1)C(=O)N[C@@H](CCCN=C(N)N)C(=O)N[C@@H](Cc1ccccc1)C(N)=O (H-EHAGCRFRF-NH2)			2910
N=C(N)NCCC[C@H](NC(=O)[C@H](Cc1ccccc1)NC(=O)[C@H](CC1CCCCC1)NC(=O)[C@H](Cc1ccccc1)NC(=O)CNC(=O)CN)C(=O)N[C@@H](Cc1ccccc1)C(N)=O (H-GGF[Cha]FRF-NH2)			1100
C[C@H](NC(=O)CNC(=O)CN)C(=O)N[C@@H](CO)C(=O)N[C@@H](Cc1ccccc1)C(=O)N[C@@H](CCCNC(=N)N)C(=O)N[C@@H](Cc1ccccc1)C(N)=O (H-GGASFRF-NH2)			1330
N=C(N)NCCC[C@H](NC(=O)[C@H](Cc1ccccc1)NC(=O)[C@H](CO)NC(=O)[C@H](Cc1ccccc1)NC(=O)CNC(=O)CNC(=O)[C@H](CCCCN)NC(=O)[C@H](CCCCN)NC(=O)[C@@H](N)CCCNC(=N)N)C(=O)N[C@@H](Cc1ccccc1)C(N)=O (H-RKKGGFSFRF-NH2)			282

The next lines start with the values.

Activity [1]	inhibition [2]	EC50 [3] [nM]	SMILES
inactive	inactive		N=C(N)NCCC[C@H](NC(=O)[C@H](Cc1ccccc1)NC(=O)[C@H](CO)NC(=O)[C@H](Cc1ccccc1)NC(=O)CNC(=O)CN)C(=O)N[C@H](Cc1ccccc1)C(N)=O
inactive	inactive		C[C@H](NC(=O)[C@H](Cc1ccccc1)NC(=O)[C@H](CO)NC(=O)[C@H](Cc1ccccc1)NC(=O)CNC(=O)CN)C(=O)N[C@@H](Cc1ccccc1)C(N)=O (H-GGFSFAF-NH2)
inactive	inactive		N=C(N)NCCC[C@H](NC(=O)[C@H](Cc1ccccc1)NC(=O)[C@H](CO)NC(=O)[C@@H](Cc1ccccc1)NC(=O)CNC(=O)CN)C(=O)N[C@@H](Cc1ccccc1)C(N)=O
inactive	inactive		N=C(N)NCCC[C@@H](NC(=O)[C@H](Cc1ccccc1)NC(=O)[C@H](CO)NC(=O)[C@H](Cc1ccccc1)NC(=O)CNC(=O)CN)C(=O)N[C@@H](Cc1ccccc1)C(N)=O
		2540	CC(C)(C)C(=O)NCC(=O)NCC(=O)N[C@@H](Cc1ccccc1)C(=O)N[C@@H](CO)C(=O)N[C@@H](Cc1ccccc1)C(=O)N[C@@H](CCCN=C(N)N)C(=O)N[C@@H](Cc1ccccc1)C(N)=O (Piv-GGFSFRF-NH2)
		455	CN(C)C(=NCC(=O)N[C@@H](Cc1ccccc1)C(=O)N[C@@H](CO)C(=O)N[C@@H](Cc1ccccc1)C(=O)N[C@@H](CCCNC(=N)N)C(=O)N[C@@H](Cc1ccccc1)C(N)=O)N(C)C (X2-FSFRF-NH2)
		1470	CC(C)C[C@H](NC(=O)[C@H](Cc1ccccc1)NC(=O)CNC(=O)CN)C(=O)N[C@@H](Cc1ccccc1)C(=O)N[C@@H](CCCN=C(N)N)C(=O)N[C@@H](Cc1ccccc1)C(N)=O (H-GGFLFRF-NH2)
		741	CCCC[C@H](NC(=O)[C@H](Cc1ccccc1)NC(=O)CNC(=O)CN)C(=O)N[C@@H](Cc1ccccc1)C(=O)N[C@@H](CCCN=C(N)N)C(=O)N[C@@H](Cc1ccccc1)C(N)=O (H-GGF[Nle]FRF-NH2)
		374	N=C(N)NCCC[C@H](NC(=O)[C@H](Cc1ccccc1)NC(=O)[C@H](CCO)NC(=O)[C@H](Cc1ccccc1)NC(=O)CNC(=O)CN)C(=O)N[C@@H](Cc1ccccc1)C(N)=O (H-GGF[hSer]FRF-NH2)
		355	CC[C@H](NC(=O)[C@H](Cc1ccccc1)NC(=O)CNC(=O)CN)C(=O)N[C@@H](Cc1ccccc1)C(=O)N[C@@H](CCCNC(=N)N)C(=O)N[C@@H](Cc1ccccc1)C(N)=O (H-GGF[Abu]FRF-NH2)
inactive			N=C(N)NCCC[C@H](NC(=O)[C@H](Cc1ccccc1)NC(=O)[C@H](CO)NC(=O)[C@@H](N)Cc1ccccc1)C(=O)N[C@@H](Cc1ccccc1)C(N)=O (H-FSFRF-NH2)
		2980	C[C@H](NC(=O)CN)C(=O)N[C@@H](Cc1ccccc1)C(=O)N[C@@H](CO)C(=O)N[C@@H](Cc1ccccc1)C(=O)N[C@@H](CCCN=C(N)N)C(=O)N[C@@H](Cc1ccccc1)C(N)=O (H-GAFSFRF-NH2)
		1440	CC(=O)NCC(=O)NCC(=O)N[C@@H](Cc1ccccc1)C(=O)N[C@@H](CO)C(=O)N[C@@H](Cc1ccccc1)C(=O)N[C@@H](CCCNC(=N)N)C(=O)N[C@@H](Cc1ccccc1)C(N)=O (Ac-GGFSFRF-NH2)
